Compound activity (PubChem BioAssay)
Compounds with a hit are over-represented: about 2.3% of the library has one in this group of screens.
TRPC6 act: activates the mouse TRPC6 cation channel | Q61143 | HEK293-TRPC6 membrane potential dye fluorescence; active compounds read high | B-score at 10 µM | actives 0.13% (n = 310,000);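 active = B-score of the integrated fluorescence ratio above library mean plus 3 SD, and starting fluorescence ratio within library mean plus 5 SD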;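 note: higher score means more depolarization so channel activation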
Target sequence (Q61143 whole entry, looked up): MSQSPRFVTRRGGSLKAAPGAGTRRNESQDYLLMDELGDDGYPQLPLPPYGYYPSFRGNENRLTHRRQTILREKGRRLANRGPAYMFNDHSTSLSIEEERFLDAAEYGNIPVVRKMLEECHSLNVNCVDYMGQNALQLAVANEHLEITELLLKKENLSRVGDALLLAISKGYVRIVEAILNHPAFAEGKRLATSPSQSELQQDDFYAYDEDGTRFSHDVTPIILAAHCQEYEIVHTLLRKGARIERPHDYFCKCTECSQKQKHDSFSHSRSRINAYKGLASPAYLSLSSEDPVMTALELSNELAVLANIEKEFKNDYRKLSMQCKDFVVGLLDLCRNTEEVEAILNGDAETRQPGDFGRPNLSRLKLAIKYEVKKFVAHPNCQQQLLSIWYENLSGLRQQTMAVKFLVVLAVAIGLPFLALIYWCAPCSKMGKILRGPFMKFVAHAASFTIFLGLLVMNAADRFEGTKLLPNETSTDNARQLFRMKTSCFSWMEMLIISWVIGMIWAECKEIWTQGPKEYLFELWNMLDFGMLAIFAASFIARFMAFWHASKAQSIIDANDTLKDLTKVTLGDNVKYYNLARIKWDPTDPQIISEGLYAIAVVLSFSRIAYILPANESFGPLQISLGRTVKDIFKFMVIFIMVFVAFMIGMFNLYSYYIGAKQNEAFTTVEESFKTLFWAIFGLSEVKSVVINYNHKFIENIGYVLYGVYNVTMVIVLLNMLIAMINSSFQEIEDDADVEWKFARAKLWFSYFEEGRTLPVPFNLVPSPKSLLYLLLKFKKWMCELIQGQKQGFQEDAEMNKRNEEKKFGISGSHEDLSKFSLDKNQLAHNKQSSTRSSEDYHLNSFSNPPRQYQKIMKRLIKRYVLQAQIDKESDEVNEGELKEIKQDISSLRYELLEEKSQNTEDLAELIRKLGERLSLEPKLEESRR
TRPC4 agonist: activators of mouse TRPC4 channel | Q9QUQ5 | HEK293 TRPC4beta/mu-opioid, Fluo4 calcium fluorescence; active compounds read high | B-score at 10 µM | actives 0.49% (n = 310,000) | AID 2237;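 active = B-score above 5 SD of library B-scores, and initial fluorescence ratio not above library mean plus 5 SD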;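 note: positive B-score marks a calcium rise read as TRPC4 activation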
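Assay system – TRPC4beta and mu-opioid receptor HEK293 stable cells · Measured by – Fluo4 fluorescence, kinetic · Schedule – dye loading 45 min room temperature, 110 s kinetic read · Read-out – B-scored integrated calcium fluorescence ratio · Controls – buffer and maximal DAMGO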
TRPC6 inhibitor: mouse TRPC6 channel inhibition; AID 2553; actives 1.1% (n = 310,000); B-score at 10 µM; HEK293-TRPC6, membrane potential dye, ACh-evoked depolarization; active compounds read low; Q61143;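 active = B-score under library mean minus 3 SD, initial fluorescence not abnormally high, positive integrated signal ratio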;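 note: B-score derived from integrated fluorescence ratio over the kinetic read; more negative B-score means stronger inhibition of depolarization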
TRPC4 inh: blocks the mouse TRPC4 cation channel. Q9QUQ5. HEK293 TRPC4beta/mu-opioid, DAMGO-evoked Fluo4 calcium flux; active compounds read low. B-score at 10 µM. actives 0.39% (n = 300,000);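 active = B-score over 3 SD under the library average, no early fluorescence shift, positive overall ratio signal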
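Assay system: HEK293 cells with stable TRPC4beta plus mu-opioid receptor expression. Dosing: single dose. Measured by: Fluo4 Ca2+ flux fluorescence. Also added: DAMGO in two steps, submaximal then maximal. Read-out: B score from integrated Fluo4 fluorescence ratio.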
TRPC4 potent: TRPC4 (mouse) allosteric potentiation; HEK293 TRPC4beta/mu-opioid, DAMGO EC20, Fluo-4 Ca2+ flux; active compounds read high; Q9QUQ5; B-score at 10 µM; actives 0.42% (n = 310,000);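 active = B-score of calcium response area above 5 SD of library B-scores, with initial fluorescence ratio within 5 SD of library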
TRPC4 spec 2: second check of whether TRPC6 inhibitors also affect mouse TRPC4 | HEK293 TRPC4/MOR, membrane potential dye fluorescence; channel activated by saturating DAMGO dose | shares compounds with TRPC6 inhibitor | inhibition, % at 10 µM | AID 2776 | actives 42% (n = 920);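 active = compounds whose fluorescence signal differed from control wells by over 3 SD, either direction, in both duplicate plates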
TRPC4 spec: tests whether TRPC6 inhibitors also affect mouse TRPC4 | actives 61% (n = 920) | shares compounds with TRPC6 inhibitor | AID 2777 | activity change, negative = inhibition, % at 10 µM | HEK293 TRPC4/mu-opioid, membrane potential fluorescence;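 active = rise or fall in signal beyond 3 SD of buffer-only wells in both replicate plates, either sign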;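 note: integrated kinetic ratio of fluorescence range over baseline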
HEK293 MPD ctr 2-1: second check of TRPC6 inhibitor effects in parental HEK293 cells. actives 31% (n = 920). parental HEK293 membrane potential dye fluorescence; maximal acetylcholine challenge after compound addition. shares compounds with TRPC6 inhibitor. signal change vs control, % at 10 µM. AID 2779;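 active = membrane potential signal moving either way by over 3 SD of the maximum-effect control, in both duplicate plates, meaning non-specific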
HEK293 MPD ctr-1: counter-screen for TRPC6 inhibitors: effect in parental HEK293 cells; shares compounds with TRPC6 inhibitor; parental HEK293 membrane potential dye fluorescence; membrane potential signal change, % at 10 µM; actives 60% (n = 920);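 active = membrane potential signal shifting up or down by more than 3 SD of buffer-only wells, on both duplicate plates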
HEK293 MPD ctr-2: counter-screen for TRPC6 modulators: effect in parental HEK293 cells; membrane potential signal change, % at 10 µM; shares compounds with TRPC6 inhibitor; AID 488924; membrane potential dye fluorescence; actives 51% (n = 2,400);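 active = membrane potential signal moves up or down beyond 5 SD from buffer-only wells, on both duplicate plates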
HEK293 MPD ctr 2-2: second counter-screen for TRPC6 modulators: effect in parental HEK293 cells; shares compounds with TRPC6 inhibitor; membrane potential dye fluorescence; after compound, maximal acetylcholine stimulation; inhibition, % at 10 µM; actives 14% (n = 2,400);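 active = membrane potential signal drops by more than 5 SD from the mean control signal, in both duplicate plates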
TRPC4 ctr mod: tests whether TRPC6 modulators also affect mouse TRPC4. shares compounds with TRPC6 inhibitor. HEK293 TRPC4/mu-opioid, membrane potential fluorescence. percent change from control (negative = decrease, positive = increase), % at 10 µM. actives 69% (n = 2,400). AID 488927;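 active = membrane potential signal moved up or down beyond 5 SD of buffer control wells, in both duplicate plates, actives on both sides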
TRPC4 ctr inh 2: second check of whether TRPC6 modulators also affect mouse TRPC4. HEK293 TRPC4/mu-opioid, membrane potential dye fluorescence; stimulated with maximal-effect DAMGO. inhibition, % at 10 µM. actives 55% (n = 2,400). shares compounds with TRPC6 inhibitor;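 active = drop in membrane potential signal beyond 5 SD of the control wells in both duplicate plates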;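 note: TRPC4 counter screen for TRPC6 hits run under conditions tuned for TRPC6 not TRPC4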
TRPC6 inh conf: mouse TRPC6 inhibitor confirmation; actives 43% (n = 3,300); shares compounds with TRPC6 inhibitor; HEK293-TRPC6, membrane potential dye, ACh-evoked depolarization; inhibition, % at 10 µM;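 active = fluorescence ratio falls more than 5 SD below the full-stimulation control mean, in both duplicate runs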;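 note: integrated fluorescence ratio of peak minus minimum over baseline after agonist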
TRPC6 act confirm: mouse TRPC6 activator confirmation | shares compounds with TRPC6 inhibitor | HEK293-TRPC6 membrane potential dye fluorescence, FDSS | activation, % at 10 µM | actives 11% (n = 2,800) | AID 488961;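 active = ratio signal rise beyond 5 SD above unstimulated control wells' mean, seen in both duplicate runs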
Each line names hits and unclear results; the compound was inactive in the other large screens (follow-up assays come after a bar, where shown).

CCOc1ccccc1C(C(=O)NC1CCCC1)N(Cc1ccco1)C(=O)CNC(=O)c1ccco1 (centres undefined)	TRPC6 act 14 | HEK293 MPD ctr-2 350% | HEK293 MPD ctr 2-2 90% | TRPC4 ctr mod 78% | TRPC4 ctr inh 2 inactive | TRPC6 act confirm 150%
CCN(CC(=O)NCc1cccs1)C(=O)c1cccc(S(=O)(=O)NCc2ccccc2)c1	none
CCN(CC)CCSc1nnc(Nc2ccccc2)n1-c1ccccc1	TRPC6 inhibitor -7.8 | TRPC4 spec 2 inactive | TRPC4 spec 2.4% | HEK293 MPD ctr 2-1 inactive | HEK293 MPD ctr-1 3.4% | TRPC6 inh conf inactive | TRPC6 act confirm inactive
CCN1C(=O)/C(=C/C=C2\C=CN(CC)c3ccccc32)SC1=S	TRPC6 inhibitor -6.1 | HEK293 MPD ctr-2 inactive | HEK293 MPD ctr 2-2 inactive | TRPC4 ctr mod -27% | TRPC4 ctr inh 2 80% | TRPC6 inh conf inactive | TRPC6 act confirm inactive
N=c1n(Cc2ccccc2)c2ccccc2n1CC(O)c1ccccc1 (centres undefined)	TRPC6 inhibitor -7.8 | TRPC4 spec 2 28% | TRPC4 spec 27% | HEK293 MPD ctr 2-1 inactive | HEK293 MPD ctr-1 10% | TRPC6 inh conf inactive | TRPC6 act confirm inactive
Cc1ccc(Cn2c(=N)n(CC(O)c3ccco3)c3ccccc32)cc1 (centres undefined)	TRPC6 inhibitor -5.6, TRPC4 inh -8 | HEK293 MPD ctr-2 178% | HEK293 MPD ctr 2-2 inactive | TRPC4 ctr mod 33% | TRPC4 ctr inh 2 88% | TRPC6 inh conf 54%
CN1CCN(C2Cc3cc(F)ccc3Sc3ccc(Cl)cc32)CC1 (centres undefined)	TRPC6 inhibitor -5.3 | HEK293 MPD ctr-2 inactive | HEK293 MPD ctr 2-2 inactive | TRPC4 ctr mod 21% | TRPC4 ctr inh 2 47% | TRPC6 inh conf 48%
CN(CCOc1ccccc1)CC(O)COCc1ccccc1F (centres undefined)	none
Oc1ccc(/C=N/Nc2cc(N3CCOCC3)nc(N3CCOCC3)n2)cc1O	none
CCOC(=O)C1(Cc2ccccc2)CCN(Cc2cccc3nccnc23)CC1	none
OCC[C@@H]1C[C@@H](O)[C@H](O)[C@]2(CCc3ccccc3CO2)O1	none
CCCCCc1cc(=O)oc2c(C(CCN3CCCC(C)C3)c3ccc(N(C)C)cc3)c(OC)cc(OC)c12 (centres undefined)	none
Cc1ccc(C)c(N2CCN(C(=O)c3ccc(NS(=O)(=O)c4c(C)noc4C)cc3)CC2)c1	TRPC6 inhibitor -6.5 | HEK293 MPD ctr-2 inactive | HEK293 MPD ctr 2-2 inactive | TRPC4 ctr mod -15% | TRPC4 ctr inh 2 50% | TRPC6 inh conf 74% | TRPC6 act confirm inactive
Cc1cccc2sc(N(CCCN(C)C)C(=O)c3ccc4ncsc4c3)nc12	TRPC6 inhibitor -5.03 | HEK293 MPD ctr-2 inactive | HEK293 MPD ctr 2-2 inactive | TRPC4 ctr mod inactive | TRPC4 ctr inh 2 78.0% | TRPC6 inh conf 45.0% | TRPC6 act confirm inactive
O=C(CN1CCN(c2ncccn2)CC1)N1CCCC1	TRPC6 inhibitor -5.3 | HEK293 MPD ctr-2 inactive | HEK293 MPD ctr 2-2 inactive | TRPC4 ctr mod inactive | TRPC4 ctr inh 2 inactive | TRPC6 inh conf inactive | TRPC6 act confirm inactive
O=C1C(Cl)=C(Nc2ccccc2)C(=O)c2ccccc21	none
CCC(C)(C)NC(=O)C(c1ccc(C)o1)N(Cc1cccs1)C(=O)Cn1nnc2ccccc21 (centres undefined)	TRPC6 act 15.2 | HEK293 MPD ctr-2 341.5% | HEK293 MPD ctr 2-2 inactive | TRPC4 ctr mod 80.5% | TRPC4 ctr inh 2 inactive | TRPC6 inh conf inactive | TRPC6 act confirm 99.0%
COc1ccc(C(=O)NC(=S)Nc2ccc3[nH]c(=O)[nH]c3c2)cc1	none
CCN(CC)c1cc(C)c2cc(NC(=O)c3ccccc3F)ccc2n1	none
CN(C)CCOC(=O)/C(=C/c1cn(C)c2ccccc12)NC(=O)c1ccccc1	TRPC6 inhibitor -7.7 | TRPC4 spec 2 inactive | TRPC4 spec inactive | HEK293 MPD ctr 2-1 inactive | HEK293 MPD ctr-1 inactive | TRPC6 inh conf inactive | TRPC6 act confirm inactive
CC(C)n1c(=NC(=O)c2ccco2)c(C#N)cc2c(=O)n3ccccc3cc21	TRPC6 inhibitor -6.12 | HEK293 MPD ctr-2 -86.5% | HEK293 MPD ctr 2-2 inactive | TRPC4 ctr mod -24.5% | TRPC4 ctr inh 2 inactive | TRPC6 inh conf inactive | TRPC6 act confirm inactive
O=C(NCCCN1CCOCC1)C1Nc2ccc(OC(F)(F)F)cc2C2C=CCC12 (centres undefined)	TRPC6 inhibitor -9.7 | HEK293 MPD ctr-2 inactive | HEK293 MPD ctr 2-2 inactive | TRPC4 ctr mod inactive | TRPC4 ctr inh 2 inactive | TRPC6 inh conf inactive | TRPC6 act confirm inactive
O=c1[nH]c2ccc(S(=O)(=O)N3CCN(c4ccccc4F)CC3)cc2s1	TRPC6 inhibitor -7.99 | TRPC4 spec 2 inactive | TRPC4 spec 0.3% | HEK293 MPD ctr 2-1 225.5% | HEK293 MPD ctr-1 inactive | TRPC6 inh conf inactive | TRPC6 act confirm inactive
COc1cc(C(=O)NCC2(N(C)C)CCCCC2)ccc1OCc1ccccc1	none
COc1ccc2c(CC(=O)NC(Cc3ccc(Cl)cc3)C(=O)O)cc(=O)oc2c1C (centres undefined)	none
